Measurements published in ChEMBL document CHEMBL3875200, “Bivalent SIRT1 inhibitors” (Bioorg Med Chem Lett, 2017).
pIC50: −log10 of the molar value. Each block holds one compound with its values, some of them ahead of it. The source made the active and inactive calls. The calls are words filed in the database; no cut-off is given here.

Tests used:
[1] = molecular target: T1, NAD-dependent protein deacetylase sirtuin-1 (Homo sapiens, UniProt Q96EB6); experiment: Inhibition of recombinant human His6/GST-tagged SIRT1 expressed in Escherichia coli assessed as reduction in H2N-HK-[Nepsilon-acetyl-lysine]-LM-COOH deacetylation measured after 10 mins in presence of beta-NAD+ by RP-HPLC assay
T1 sequence (Q96EB6 whole entry): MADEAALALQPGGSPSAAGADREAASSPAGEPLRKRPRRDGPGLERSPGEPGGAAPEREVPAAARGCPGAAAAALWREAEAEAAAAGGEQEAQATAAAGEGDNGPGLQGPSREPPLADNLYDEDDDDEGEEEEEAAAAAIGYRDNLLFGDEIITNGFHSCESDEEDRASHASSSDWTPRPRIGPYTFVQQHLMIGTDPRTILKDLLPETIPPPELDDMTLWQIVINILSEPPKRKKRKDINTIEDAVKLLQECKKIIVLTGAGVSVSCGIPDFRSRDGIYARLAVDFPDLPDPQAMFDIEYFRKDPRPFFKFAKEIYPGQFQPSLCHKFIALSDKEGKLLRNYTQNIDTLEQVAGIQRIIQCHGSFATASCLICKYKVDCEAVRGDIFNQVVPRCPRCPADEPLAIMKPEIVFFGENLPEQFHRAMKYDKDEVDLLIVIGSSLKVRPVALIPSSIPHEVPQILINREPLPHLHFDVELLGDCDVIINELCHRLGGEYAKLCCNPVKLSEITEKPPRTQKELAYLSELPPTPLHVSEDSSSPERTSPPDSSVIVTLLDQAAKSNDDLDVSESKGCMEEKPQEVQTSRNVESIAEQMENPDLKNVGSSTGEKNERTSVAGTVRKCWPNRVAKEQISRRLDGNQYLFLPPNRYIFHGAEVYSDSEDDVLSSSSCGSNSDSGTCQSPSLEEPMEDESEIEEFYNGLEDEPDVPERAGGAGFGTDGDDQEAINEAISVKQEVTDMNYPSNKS

[2] = molecular target: T2, NAD-dependent protein deacetylase sirtuin-1 (Homo sapiens) (UniProt Q96EB6); experiment: Reversible inhibition of recombinant human His6/GST-tagged SIRT1 expressed in Escherichia coli assessed as inhibition of H2N-HK-[epsilonN-acetyl-lysine]-LM-COOH deacetylation measured after 10 mins in presence of beta-NAD+ by Dixon plot analysis
T2 sequence (whole entry): T1 sequence (Q96EB6 whole entry)

[3] = molecular target: T2, NAD-dependent protein deacetylase sirtuin-1 (Homo sapiens); experiment: (§1) Non-competitive inhibition of recombinant human His6/GST-tagged SIRT1 expressed in Escherichia coli assessed as deacetylation of H2N-HK-[epsilonN-acetyl-lysine]-LM-COOH at 4 to 8.5 uM measured after 10 mins in presence of varying beta-NAD+ and constant substrate concentration by Lineweaver-Burk plot analysis
How it was run: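 β-NAD⁺ was the varied co-substrate. An uncompetitive-intercept inhibition constant (Kii) and the apparent Km for β-NAD⁺ were derived from the kinetic data.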

Homo sapiens [4] = species: Homo sapiens; experiment: Selectivity ratio of IC50 for recombinant human His6/GST-tagged SIRT1 expressed in Escherichia coli to IC50 for recombinant human His6-tagged SIRT2 (2 to 389 residues) expressed in Escherichia coli
[5] = molecular target: T3, NAD-dependent protein deacetylase sirtuin-3, mitochondrial (Homo sapiens, UniProt Q9NTG7); experiment: Inhibition of recombinant human His6-tagged SIRT3 (101 to 399 residues) expressed in Escherichia coli assessed as inhibition of H2N-HK-[epsilonN-acetyl-lysine]-LM-COOH deacetylation measured after 10 mins in presence of beta-NAD+ by reversed-phase C18 HPLC analysis
T3 sequence (Q9NTG7 whole entry): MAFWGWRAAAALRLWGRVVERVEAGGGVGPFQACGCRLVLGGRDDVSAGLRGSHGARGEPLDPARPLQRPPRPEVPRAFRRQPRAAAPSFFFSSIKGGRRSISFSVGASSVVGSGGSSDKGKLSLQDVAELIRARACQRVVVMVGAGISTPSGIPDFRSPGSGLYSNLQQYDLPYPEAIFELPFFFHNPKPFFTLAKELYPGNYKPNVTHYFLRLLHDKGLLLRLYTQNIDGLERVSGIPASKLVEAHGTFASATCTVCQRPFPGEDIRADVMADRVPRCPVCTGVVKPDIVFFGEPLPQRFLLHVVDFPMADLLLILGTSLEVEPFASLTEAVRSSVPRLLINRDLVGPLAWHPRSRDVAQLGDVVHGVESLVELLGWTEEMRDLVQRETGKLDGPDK

[6] = molecular target: T4, NAD-dependent protein deacetylase sirtuin-2 (Homo sapiens, UniProt Q8IXJ6); experiment: Inhibition of recombinant human His6-tagged SIRT2 (2 to 389 residues) expressed in Escherichia coli assessed as inhibition of H2N-HK-[epsilonN-acetyl-lysine]-LM-COOH deacetylation measured after 12 mins in presence of beta-NAD+ by RP-HPLC analysis
T4 sequence (Q8IXJ6 whole entry): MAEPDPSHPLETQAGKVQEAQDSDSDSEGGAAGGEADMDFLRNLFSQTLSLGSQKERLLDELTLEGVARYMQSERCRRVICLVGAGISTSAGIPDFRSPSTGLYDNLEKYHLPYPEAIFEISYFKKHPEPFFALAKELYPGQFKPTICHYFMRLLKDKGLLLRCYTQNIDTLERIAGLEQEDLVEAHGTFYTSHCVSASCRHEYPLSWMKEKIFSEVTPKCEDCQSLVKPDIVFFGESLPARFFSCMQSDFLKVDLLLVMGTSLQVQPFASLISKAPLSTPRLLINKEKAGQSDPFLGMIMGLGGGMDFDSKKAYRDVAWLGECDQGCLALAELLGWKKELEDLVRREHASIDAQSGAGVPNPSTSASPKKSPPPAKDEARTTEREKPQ

[7] = molecular target: T2, NAD-dependent protein deacetylase sirtuin-1 (Homo sapiens); experiment: as §1, with “Competitive” for “Non-competitive”, “constant” for “varying”, “varying” for “constant”
How it was run: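 Inhibitor tested against varied acetyl-lysine peptide substrate H2N-HK-(Nε-acetyl-lysine)-LM-COOH. A competitive inhibition constant (Kis) and the apparent Km for this peptide were derived from the kinetic data.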

Homo sapiens [8] = species: Homo sapiens; experiment: Selectivity ratio of IC50 for recombinant human His6/GST-tagged SIRT1 expressed in Escherichia coli to IC50 for recombinant human His6-tagged SIRT3 (101 to 399 residues) expressed in Escherichia coli
[9] = Aqueous solubility of the compound; type: physicochemical; conditions: buffer

SMILES: CC(=O)NCCCC[C@H](NC(=O)[C@H](CCCCNC(=O)CNC(=O)CNC(=O)CSc1nc2ccccc2s1)NC(=O)[C@H](CCCCNC(C)=O)NC(C)=O)C(N)=O
- pIC50 [1]: 3.94

SMILES: CC(=O)NCCCC[C@H](NC(=O)[C@H](CCCCNC(=O)CNC(=O)CI)NC(=O)[C@H](CCCCNC(C)=O)NC(C)=O)C(N)=O
- pIC50 [1]: < 3.70
- inhibition [2]: Active

SMILES: CC(=O)NCCCC[C@H](NC(=O)[C@H](CCCCNC(=O)CCCCCSCc1ccccc1)NC(=O)[C@H](CCCCNC(C)=O)NC(C)=O)C(N)=O
- pIC50 [1]: 4.24

SMILES: CC(=O)NCCCC[C@H](NC(=O)[C@H](CCCCNC(=O)CSc1nc2ccccc2s1)NC(=O)[C@H](CCCCNC(C)=O)NC(C)=O)C(N)=O
- pIC50 [1]: 4.11

SMILES: CC(=O)NCCCC[C@H](NC(=O)[C@H](CCCCNC(=O)CCCCCSc1nc2c(N)ncnc2[nH]1)NC(=O)[C@H](CCCCNC(C)=O)NC(C)=O)C(N)=O
- pIC50 [1]: < 3.05

SMILES: CC(=O)NCCCC[C@H](NC(=O)[C@H](CCCCNC(=O)CCCCCSc1nc2ccccc2o1)NC(=O)[C@H](CCCCNC(C)=O)NC(C)=O)C(N)=O
- pIC50 [1]: 3.88

SMILES: CC(=O)NCCCC[C@H](NC(=O)[C@H](CCCCNC(=O)CCCCCSc1nc2ccccc2[nH]1)NC(=O)[C@H](CCCCNC(C)=O)NC(C)=O)C(N)=O
- pIC50 [1]: 3.73

SMILES: CC(=O)NCCCC[C@H](NC(=O)[C@H](CCCCNC(=O)CCCCCCCSc1nc2c(N)ncnc2[nH]1)NC(=O)[C@H](CCCCNC(C)=O)NC(C)=O)C(N)=O
- pIC50 [1]: 4.34

SMILES: CC(=O)NCCCC[C@H](NC(=O)[C@H](CCCCNC(=O)CSCc1ccccc1)NC(=O)[C@H](CCCCNC(C)=O)NC(C)=O)C(N)=O
- pIC50 [1]: 3.77

SMILES: CC(=O)NCCCC[C@H](NC(=O)[C@H](CCCCNC(=O)CSc1nnc(/C=C/c2ccccc2)[nH]1)NC(=O)[C@H](CCCCNC(C)=O)NC(C)=O)C(N)=O
- pIC50 [1]: 3.83

Stronger by pIC50 [1], values ahead:

- pIC50 [1]: 4.81
SMILES: CC(=O)NCCCC[C@H](NC(=O)[C@H](CCCCNC(=O)CCCCCSc1ncc(-c2ccccc2)s1)NC(=O)[C@H](CCCCNC(C)=O)NC(C)=O)C(N)=O

- pIC50 [1]: 4.84
SMILES: CC(=O)NCCCC[C@H](NC(=O)[C@H](CCCCNC(=O)CCCCCSc1cccc2ccccc12)NC(=O)[C@H](CCCCNC(C)=O)NC(C)=O)C(N)=O

- pIC50 [1]: 4.74
SMILES: CC(=O)NCCCC[C@H](NC(=O)[C@H](CCCCNC(=O)CSc1ncc(-c2ccccc2)s1)NC(=O)[C@H](CCCCNC(C)=O)NC(C)=O)C(N)=O

- pIC50 [1]: 4.57
SMILES: CC(=O)NCCCC[C@H](NC(=O)[C@H](CCCCNC(=O)CCCSc1nc2ccccc2s1)NC(=O)[C@H](CCCCNC(C)=O)NC(C)=O)C(N)=O

- pIC50 [1]: 4.52
SMILES: CC(=O)NCCCC[C@H](NC(=O)[C@H](CCCCNC(=O)CCCCCCSc1nc2ccccc2s1)NC(=O)[C@H](CCCCNC(C)=O)NC(C)=O)C(N)=O

- pIC50 [1]: 4.91
- inhibition [3]: Active
- Ratio IC50 (Homo sapiens [4]): > 16
- pIC50 [5]: < 3.00
- pIC50 [6]: < 3.70
- inhibition [7]: Active
- Ratio IC50 (Homo sapiens [8]): > 81
SMILES: CC(=O)NCCCC[C@H](NC(=O)[C@H](CCCCNC(=O)CCCCCSc1nc2ccccc2s1)NC(=O)[C@H](CCCCNC(C)=O)NC(C)=O)C(N)=O

- pIC50 [1]: 4.84
SMILES: CC(=O)NCCCC[C@H](NC(=O)[C@H](CCCCNC(=O)CCCCCSc1ccc2ccccc2c1)NC(=O)[C@H](CCCCNC(C)=O)NC(C)=O)C(N)=O

- pIC50 [1]: 4.41
- inhibition [2]: Active
- pIC50 [6]: 4.65
SMILES: CC(=O)NCCCC[C@H](NC(=O)[C@H](CCCCNC(=O)CI)NC(=O)[C@H](CCCCNC(C)=O)NC(C)=O)C(N)=O

- pIC50 [1]: 5.28
- solubility [9]: Insoluble
SMILES: CC(=O)NCCCC[C@H](NC(=O)[C@H](CCCCNC(=O)CCCCCCCSc1nc2ccccc2s1)NC(=O)[C@H](CCCCNC(C)=O)NC(C)=O)C(N)=O
